Measured values as given in ChEMBL document CHEMBL4406880, “Design, synthesis, and bioactivity of dihydropyrimidine derivatives as kinesin spindle protein inhibitors” (Bioorg Med Chem, 2019).

How the values were obtained:
Assay type in all cases: functional
SF-295 = experiment: Growth inhibition of human SF295 cells incubated for 48 hrs by sulforhodamine B assay; settings: SF-295, 48 h
In short: (§1)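 NCI-60 five-dose SRB assay. Cells were exposed for 48 h to tenfold dilutions of 0.01, 0.1, 1, 10 and 100 µM, in RPMI 1640 with 5% FBS. Plates fixed with TCA at the time of drug addition served as the time-zero reference. GI50 is the concentration giving a 50% reduction in net growth. TGI is total growth inhibition. LC50 is a net 50% loss of the initial cells.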

NCI/ADR-RES [1] = experiment: Growth inhibition of human NCI/ADR-RES cells incubated for 48 hrs by sulforhodamine B assay
In short: (§2)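 NCI-60 five-dose SRB assay in RPMI 1640 with 5% FBS, 37 °C, 5% CO2. Compound given at five tenfold dilutions, 0.01–100 µM, for 48 h. Adherent cells fixed with TCA, suspension cells with 16% final TCA. Bound SRB read at 515 nm and growth calculated against time-zero and untreated controls. GI50 taken from dose–response curves as the concentration giving a 50% decrease in net cell growth.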

786-0 = experiment: Growth inhibition of human 786-0 cells incubated for 48 hrs by sulforhodamine B assay; settings: 786-0, 48 h
In short: (§3)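 NCI-60 five-dose mode: five tenfold dilutions (0.01, 0.1, 1, 10, 100 µM) are applied for 48 h to cells in RPMI 1640 with 5% FBS at 37 °C. Endpoint is TCA fixation with sulforhodamine B read at 515 nm. % growth comes from the 0 h and control absorbances. GI50 is the concentration giving a 50% reduction in net cell growth.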

UO-31 [2] = experiment: Growth inhibition of human UO31 cells incubated for 48 hrs by sulforhodamine B assay; settings: UO-31, 48 h; in short: as §1
MCF7 = experiment: Growth inhibition of human MCF7 cells incubated for 48 hrs by sulforhodamine B assay; settings: MCF7, 48 h; in short: as §2
SNB-75 = experiment: Induction of apoptosis in human SNB75 cells assessed as necrosis at 2 uM incubated for 24 hrs by annexin V FITC and propidium iodide based flow cytometry (reference value: 0.44 %)
U-251 = experiment: Growth inhibition of human U251 cells assessed as cell viability at 100 uM incubated for 48 hrs by sulforhodamine B assay; settings: U-251, 48 h, read-out: Activity
NCI-H226 = experiment: Growth inhibition of human NCI-H226 cells assessed as cell viability at 100 uM incubated for 48 hrs by sulforhodamine B assay; settings: NCI-H226, 48 h, read-out: Activity
A498 [3] = experiment: Growth inhibition of human A498 cells assessed as cell viability at 1 uM incubated for 48 hrs by sulforhodamine B assay; settings: A498, 48 h, read-out: Activity; in short: as §3
IGROV-1 [4] = experiment: Growth inhibition of human IGROV1 cells assessed as cell viability at 1 uM incubated for 48 hrs by sulforhodamine B assay; settings: IGROV-1, 48 h, read-out: Activity
SF-268 = experiment: Growth inhibition of human SF268 cells assessed as cell viability at 1 uM incubated for 48 hrs by sulforhodamine B assay; settings: SF-268, 48 h, read-out: Activity
PC-3 [5] = experiment: Growth inhibition of human PC3 cells assessed as cell viability at 0.1 uM incubated for 48 hrs by sulforhodamine B assay; settings: PC-3, 48 h, read-out: Activity
CAKI-1 = experiment: Growth inhibition of human Caki1 cells assessed as cell viability at 0.1 uM incubated for 48 hrs by sulforhodamine B assay; settings: CAKI-1, 48 h, read-out: Activity
IGROV-1 [6] = experiment: Growth inhibition of human IGROV1 cells assessed as cell viability at 0.1 uM incubated for 48 hrs by sulforhodamine B assay; settings: IGROV-1, 48 h, read-out: Activity
HCC 2998 = experiment: Growth inhibition of human HCC2998 cells assessed as cell viability at 0.1 uM incubated for 48 hrs by sulforhodamine B assay; settings: HCC 2998, 48 h, read-out: Activity
NCI-H460 = experiment: Growth inhibition of human NCI-H460 cells assessed as cell viability at 0.1 uM incubated for 48 hrs by sulforhodamine B assay; settings: NCI-H460, 48 h, read-out: Activity
MOLT-4 = experiment: Growth inhibition of human MOLT4 cells assessed as cell viability at 0.1 uM incubated for 48 hrs by sulforhodamine B assay; settings: MOLT-4, 48 h, read-out: Activity
PC-3 [7] = experiment: Growth inhibition of human PC3 cells assessed as cell viability at 0.001 uM incubated for 48 hrs by sulforhodamine B assay relative to control; settings: PC-3, 48 h, read-out: Activity
TK-10 = experiment: Growth inhibition of human TK10 cells assessed as cell viability at 0.001 uM incubated for 48 hrs by sulforhodamine B assay relative to control; settings: TK-10, 48 h, read-out: Activity
HT-29 = experiment: Growth inhibition of human HT-29 cells assessed as cell viability at 0.001 uM incubated for 48 hrs by sulforhodamine B assay relative to control; settings: HT-29, 48 h, read-out: Activity
SR = experiment: Growth inhibition of human SR cells assessed as cell viability at 0.001 uM incubated for 48 hrs by sulforhodamine B assay relative to control; settings: read-out: Activity
OVCAR-4 = experiment: Growth inhibition of human OVCAR4 cells assessed as cell viability at 100 uM incubated for 48 hrs by sulforhodamine B assay; settings: OVCAR-4, 48 h, read-out: Activity
NCI/ADR-RES [8] = experiment: Growth inhibition of human NCI/ADR-RES cells assessed as cell viability at 100 uM incubated for 48 hrs by sulforhodamine B assay; settings: read-out: Activity
A498 [9] = experiment: Growth inhibition of human A498 cells assessed as cell viability at 100 uM incubated for 48 hrs by sulforhodamine B assay; settings: A498, 48 h, read-out: Activity; in short: as §3
RXF 393 = experiment: Growth inhibition of human RXF393 cells assessed as cell viability at 100 uM incubated for 48 hrs by sulforhodamine B assay; settings: RXF 393, 48 h, read-out: Activity
UO-31 [10] = experiment: Growth inhibition of human UO31 cells assessed as cell viability at 100 uM incubated for 48 hrs by sulforhodamine B assay; settings: UO-31, 48 h, read-out: Activity
[11] = read-out: LC50 (the source's name)
[12] = read-out: pLC50 (the source's name) (converted)

SMILES: CC1=C(C(=O)OCc2ccccc2)C(c2ccc3c(c2)OCO3)n2c(nc3ccccc32)N1 (racemic)
- GI50 (SF-295; read-out: GI50): 0.33 µM
- LC50 (concentration causing 50% net loss of initial cells) (SF-295; read-out: LC50): > 100 µM
- TGI (SF-295; read-out: TGI): > 100 µM
- GI50 (SF-295; read-out: pGI50 (converted)): 0.331 µM
- LC50 (concentration causing 50% net loss of initial cells) (SF-295; read-out: pLC50 (converted)): > 100 µM
- TGI (SF-295; read-out: pTGI): > 100 µM
- GI50 (NCI/ADR-RES [1]; read-out: GI50): 0.33 µM
- CC50 (NCI/ADR-RES [1]; [11]): > 100 µM
- TGI (NCI/ADR-RES [1]; read-out: TGI): > 100 µM
- GI50 (NCI/ADR-RES [1]; read-out: pGI50 (converted)): 0.331 µM
- CC50 (NCI/ADR-RES [1]; [12]): > 100 µM
- TGI (NCI/ADR-RES [1]; read-out: pTGI): > 100 µM
- GI50 (786-0; read-out: GI50): 0.47 µM
- CC50 (786-0; [11]): > 100 µM
- TGI (786-0; read-out: TGI): > 100 µM
- GI50 (786-0; read-out: pGI50 (converted)): 0.468 µM
- CC50 (786-0; [12]): > 100 µM
- TGI (786-0; read-out: pTGI): > 100 µM
- GI50 (UO-31 [2]; read-out: GI50): 0.59 µM
- CC50 (UO-31 [2]; [11]): > 100 µM
- GI50 (UO-31 [2]; read-out: pGI50 (converted)): 0.589 µM
- CC50 (UO-31 [2]; [12]): > 100 µM
- TGI (UO-31 [2]; read-out: pTGI (converted)): 63.1 µM
- GI50 (MCF7; read-out: GI50): 0.32 µM
- CC50 (MCF7; [11]): > 100 µM
- TGI (MCF7; read-out: TGI): > 100 µM
- GI50 (MCF7; read-out: pGI50 (converted)): 0.316 µM
- CC50 (MCF7; [12]): > 100 µM
- TGI (MCF7; read-out: pTGI): > 100 µM
- Activity (SNB-75): 2.05%
- viability at 100 µM (U-251): 3%
- viability at 100 µM (NCI-H226): 64%
- viability at 1 µM (A498 [3]): 15%
- viability at 1 µM (IGROV-1 [4]): 39%
- viability at 1 µM (SF-268): 32%
- viability at 0.1 µM (PC-3 [5]): 91%
- viability at 0.1 µM (CAKI-1): 74%
- viability at 0.1 µM (IGROV-1 [6]): 93%
- viability at 0.1 µM (HCC 2998): 96%
- viability at 0.1 µM (NCI-H460): 100%
- viability at 0.1 µM (MOLT-4): 99%
- viability at 0.001 µM (PC-3 [7]): 89%
- viability at 0.001 µM (TK-10): 92%
- viability at 0.001 µM (HT-29): 98%
- viability at 0.001 µM (SR): 84%
- viability at 100 µM (OVCAR-4): 19%
- viability at 100 µM (NCI/ADR-RES [8]): 14%
- viability at 100 µM (A498 [9]): 37%
- viability at 100 µM (RXF 393): 15%
- viability at 100 µM (UO-31 [10]): -7%
